Drawing on ChEMBL document CHEMBL5715960, “Epigenetic Co-Deregulation of EZH2/TET1 is a Senescence-Countering, Actionable Vulnerability in Triple-Negative Breast Cancer” (Theranostics, 2019), this text covers Activity for two molecules.

The source made the active and inactive calls. No cut-off for these calls is given here.

Series [1] relates to MDA-MB-231. As to the kind of experiment: Cytotoxicity against human MDA-MB-231 cells upto 0.5 ug/ml. Format: functional, cell-based. The following applies: dose <= 0.5 µg/ml.
For series [2], the system named is MDA-MB-436. The series is described as follows: Cytotoxicity against human MDA-MB-436 cells upto 0.5 ug/ml. The following applies: dose <= 0.5 µg/ml. Format: functional, cell-based.
For series [3], the system named is MDA-MB-231. The series is described as follows: Antiproliferative activity against human MDA-MB-231 cells assessed as increase in global H3K9me3 expression level by immunoblot analysis. Format: functional, cell-based. An outline of the steps:
(§1)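 Cells exposed to GSK343 at 2 µM (standard level unless stated otherwise), lysed and immunoblotted; α-tubulin and total H3 as loading controls.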
For orientation: In western blotting, separated proteins are transferred to a membrane and probed.

For series [4], the system named is MDA-MB-436. The series is described as follows: Antiproliferative activity against human MDA-MB-436 cells assessed as increase in global H3K9me3 expression level by immunoblot analysis. The class given is functional, cell-based. A digest of the protocol:
as §1

For the next series, the system named is BT-474. The series is described as follows: Antiproliferative activity against human BT-474 cells assessed as increase in global H3K9me3 expression level by immunoblot analysis. Format: toxicity, cell-based. A digest of the protocol:
as §1

The subject of the next series is MCF7. The series is described as follows: Antiproliferative activity against human MCF7 cells assessed as increase in global H3K9me3 expression level by immunoblot analysis. Format: toxicity, cell-based. An outline of the steps: as §1

Take `COc1cccc2c1C(=O)c1c(O)c3c(c(O)c1C2=O)C[C@@](O)(C(=O)CO)C[C@@H]3O[C@H]1C[C@H](N)[C@H](O)[C@H](C)O1`: the outcome in the series on MDA-MB-231 [1] and in the series on MDA-MB-436 [2] was inactive.
For `Nc1nccc2c1ncn2[C@@H]1C=C(CO)[C@@H](O)[C@H]1O`, in the series on MDA-MB-231 [3], the result was Active. Further, the outcome with MDA-MB-436 [4] was inactive. Besides, the Activity result in the series on BT-474 and in the series on MCF7 was “Non-Toxic” in each case.
